Assay results taken from ChEMBL document CHEMBL1136739, “Modes of methyleneoxy bridging and their effect on tetrahydronaphthalene lignan cytotoxicity” (2003).

Assays:
[1] = system: SF-539; test: Cytotoxicity against CNS SF-539 cell line; assay type: functional; conditions: Homo sapiens
Summary of the method: (§1)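 Tested in the 60 human cancer cell line panel, after a preliminary one-dose screen in three cell lines. The value is the molar concentration giving 50% growth inhibition (GI50), reported as log GI50 for each cell line.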

[2] = system: UACC-62; test: Cytotoxicity against melanoma UACC-62 cell line; assay type: functional; conditions: Homo sapiens; summary of the method: as §1
[3] = system: Panel (Carcinoma cell lines); test: Mean graph midpoint for growth inhibition of all human cancer cell lines.; assay type: functional
Summary of the method: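 Mean graph midpoint: the average GI50 (molar) over all human cancer cell lines successfully tested in the 60 cell line panel, expressed as log GI50.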

[4] = system: DU-145; test: Cytotoxicity against prostate DU-145 cell line; assay type: functional; conditions: Homo sapiens; summary of the method: as §1
[5] = system: SNB-75; test: Cytotoxicity against prostate CNS SNB-75 cell line; assay type: functional; conditions: Homo sapiens; summary of the method: as §1
[6] = system: HOP-62; test: Cytotoxicity against lung HOP-62 cell line; assay type: functional; conditions: Homo sapiens; summary of the method: as §1
[7] = system: OVCAR-4; test: Cytotoxicity against […] OVCAR-4 cell line; assay type: functional; conditions: Homo sapiens; summary of the method: as §1
[8] = system: NCI-H322M; test: Cytotoxicity against lung […] cell line; assay type: functional; conditions: Homo sapiens; summary of the method: as §1
[9] = system: MDA-MB-435 (human); test: Cytotoxicity against breast MDA-MB-435 cell line
[10] = system: OVCAR-3; test: Cytotoxicity against ovarian OVCAR-3 cell line; assay type: functional; conditions: Homo sapiens; summary of the method: as §1
[11] = system: HCT-116; test: Cytotoxicity against colon HCT116 cell line; assay type: functional; conditions: Homo sapiens; summary of the method: as §1
[12] = system: SR; test: Cytotoxicity against leukemia SR cell line; assay type: functional; conditions: Homo sapiens; summary of the method: as §1
[13] = system: SN12C; test: Cytotoxicity against renal SN12C cell line; assay type: functional; conditions: Homo sapiens; summary of the method: as §1
[14] = in the assay text read “CNS” for “prostate CNS”

GI50 [3] | SMILES | GI50 [1] | GI50 [2] | GI50 [4] | GI50 [5, 14] | GI50 [6] | GI50 [7] | GI50 [8] | GI50 [9] | GI50 [10] | GI50 [11] | GI50 [12] | GI50 [13] | GI50 [5]
38 µM | COc1cc2c(c(OC)c1OC)OC[C@@H]1[C@H]2c2cc3c(cc2C[C@H]1C)OCO3 | 20.9 µM | 30.2 µM | > 75.9 µM | 12.3 µM | > 75.9 µM | 37.2 µM | > 75.9 µM | 11.5 µM | 33.1 µM | 31.6 µM | 19.1 µM | > 75.9 µM | 
47.9 µM | COc1cc2c(cc1OC)[C@]1(c3cc(OC)c(OC)c(OC)c3)OC[C@H](C2)[C@@H]1CO | 17.8 µM | 63.1 µM | 30.2 µM |  | 47.9 µM | 77.6 µM | 43.7 µM | 6.76 µM | 24 µM | 30.2 µM | 44.7 µM | 58.9 µM | 
4.07 µM | COc1cc([C@]23OC[C@H](Cc4cc5c(cc42)OCO5)[C@@H]3CO)cc(OC)c1OC | 2.51 µM | 4.27 µM | 2.63 µM | 2.69 µM | 4.37 µM | 23.4 µM | 6.17 µM | 0.295 µM | 1.45 µM | 2.88 µM | 0.589 µM |  | 
0.851 µM | COc1cc([C@]23OC[C@H](Cc4cc5c(cc42)OCO5)[C@@H]3C)cc(OC)c1OC |  | 0.407 µM | 0.479 µM |  | 0.794 µM | 0.38 µM | 2.14 µM |  | 0.186 µM | 0.437 µM | 0.148 µM | 5.37 µM | 0.38 µM
30.9 µM | COc1cc2c(c(OC)c1OC)OC[C@H]1[C@H](CO)Cc3cc4c(cc3[C@@H]21)OCO4 | 20.9 µM | 25.7 µM | 37.2 µM | 42.7 µM | 52.5 µM | 39.8 µM | 47.9 µM | 19.1 µM | 25.1 µM | 30.2 µM | 5.13 µM | 44.7 µM | 
3.8 µM | COc1ccc([C@]23OC[C@H](Cc4cc(OC)c(OC)cc42)[C@@H]3C)cc1OC | 1.95 µM | 6.92 µM | 3.89 µM |  | 2.4 µM |  |  |  | 2.4 µM | 2.75 µM |  | 12 µM | 
10.5 µM | COc1cc([C@]23OC[C@H](Cc4cc5c(cc42)OCO5)[C@H]3CO)cc(OC)c1OC | 3.89 µM | 0.0776 µM | 4.47 µM |  | 0.219 µM |  |  | 7.41 µM | 0.182 µM | 0.0437 µM |  | 4.79 µM | 
20 µM | COc1cc2c(cc1OC)[C@H]1c3cc(OC)c(OC)c(OC)c3OC[C@H]1[C@H](CO)C2 | 24.5 µM | 20 µM | 22.9 µM | 3.63 µM | 60.3 µM | 1.95 µM | 8.71 µM | 18.2 µM | 15.1 µM | 22.4 µM | 18.2 µM | 25.1 µM | 
40.7 µM | COc1cc2c(c(OC)c1OC)OC[C@H]1[C@H](COC(C)=O)Cc3cc4c(cc3[C@@H]21)OCO4 | 57.5 µM | 31.6 µM | 70.8 µM |  | 67.6 µM | 47.9 µM |  | 39.8 µM | 56.2 µM | 61.7 µM | 21.9 µM | 40.7 µM | 
12.3 µM | COc1cc([C@]23OC[C@H](Cc4cc5c(cc42)OCO5)[C@H]3COC(C)=O)cc(OC)c1OC | 19.1 µM | 10 µM |  |  | 25.1 µM |  |  | 1.86 µM |  | 13.8 µM |  | 25.7 µM | 
> 100 µM | COc1ccc(C23OCC24C2COC(c5cc(OC)c(OC)cc53)C24)cc1OC (stereo unspecified) | > 100 µM | > 100 µM | > 100 µM |  | > 100 µM |  |  | > 100 µM | > 100 µM | > 100 µM |  |  | 
23.4 µM | COc1cc([C@@H]2c3cc4c(cc3[C@@H]3OC[C@H]2[C@@H]3CO)OCO4)cc(OC)c1OC | 15.5 µM | 26.9 µM | 39.8 µM |  | 19.1 µM |  |  | 3.89 µM | 14.5 µM | 29.5 µM |  | 31.6 µM | 
32.4 µM | COc1cc([C@@H]2c3cc4c(cc3[C@H]3OC[C@@H]2[C@@H]3CO)OCO4)cc(OC)c1OC | 17.8 µM | 18.2 µM | 30.2 µM |  | 47.9 µM |  |  | 6.76 µM | 24 µM | 30.2 µM |  | 58.9 µM | 
0.0182 µM | COc1cc(C23OCC24C2COC(c5cc6c(cc53)OCO6)C24)cc(OC)c1OC (stereo unspecified) | < 0.01 µM | < 0.01 µM | < 0.01 µM |  | < 0.01 µM |  |  | < 0.01 µM | < 0.01 µM | < 0.01 µM |  |  | 
> 100 µM | COc1cc2c(cc1OC)[C@@H]1OC[C@H]([C@@H]2c2cc(OC)c(OC)c(OC)c2)[C@@H]1CO |  |  |  |  |  |  |  |  |  |  |  |  | 
3.89 µM | COc1cc([C@]23OC[C@H](Cc4cc5c(cc42)OCO5)[C@@H]3COC(C)=O)cc(OC)c1OC | 1.74 µM | 2.95 µM | 4.57 µM | 2 µM | 4.27 µM | 4.27 µM | 4.37 µM | 0.468 µM | 2.14 µM | 2.34 µM | 0.759 µM | 5.01 µM | 
41.7 µM | COc1cc2c(cc1OC)C1(c3cc(OC)c(OC)c(OC)c3)OCC13C1COC2C13 (stereo unspecified) | 31.6 µM | 69.2 µM | 29.5 µM |  | 70.8 µM |  |  | 19.5 µM | 30.2 µM | 28.2 µM |  | 34.7 µM | 
